The values below come from ChEMBL document CHEMBL3112554, “Discovery of simplified N²-substituted pyrazolo[3,4-d]pyrimidine derivatives as novel adenosine receptor antagonists: efficient synthetic approaches, biological evaluations and molecular docking studies” (Bioorg Med Chem, 2014).

Broadly, the Ki is a dissociation constant, usually derived from enzyme kinetics or from competition with a known ligand.

The species entered for assay [1] is Homo sapiens. The assay is described as follows: Selectivity ratio of Ki for human adenosine A3 receptor to Ki for human adenosine A2A receptor.
For assay [2], the species on record is Homo sapiens. Description: Selectivity ratio of Ki for human adenosine A2A receptor to Ki for human adenosine A3 receptor. In a few lines: (§1)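 Ratios of Ki values from displacement assays in CHO cells (3 h, room temperature). The hA1 Ki ([3H]CCPA) or the hA2A Ki ([3H]NECA) was divided by the hA3 Ki ([3H]HEMADO). Each Ki is a geometric mean of n = 3–6.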
In a further assay the target is T1, Adenosine receptor A3 (Homo sapiens, UniProt P0DMS8).
T1 sequence (P0DMS8 whole entry): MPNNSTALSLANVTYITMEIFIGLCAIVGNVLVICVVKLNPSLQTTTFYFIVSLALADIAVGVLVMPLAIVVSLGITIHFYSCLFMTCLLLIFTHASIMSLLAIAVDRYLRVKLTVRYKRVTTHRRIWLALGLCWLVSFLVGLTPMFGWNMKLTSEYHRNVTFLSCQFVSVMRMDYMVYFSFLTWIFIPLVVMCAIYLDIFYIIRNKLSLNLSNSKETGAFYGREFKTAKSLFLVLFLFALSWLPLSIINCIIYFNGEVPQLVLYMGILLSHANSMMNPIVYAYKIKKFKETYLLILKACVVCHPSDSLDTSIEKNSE
The assay is described as follows: Displacement of [3H]-HEMADO from human adenosine A3 receptor expressed in CHO cells after 3 hrs by topcount scintillation counting analysis. The format is cell-based. A digest of the protocol:
(§2)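 Radioligand binding to membranes from CHO cells expressing the human receptor, run for 3 h at room temperature. Radioligands were [3H]CCPA for hA1, [3H]NECA for hA2A and [3H]HEMADO for hA3. Nonspecific binding was defined with 1 mM theophylline (hA1) or 100 µM R-PIA (hA2A, hA3). Bound ligand was separated by GF/B filtration and counted. Ki came from nonlinear fitting of competition curves using Cheng-Prusoff, as geometric means of n = 3–6 with 95% CI.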
A general note: Loss of bound radioactivity is the signal in a displacement assay; it reports binding, not function.

The next assay has as its target T2, Adenosine receptor A2b (Homo sapiens, UniProt P29275).
T2 sequence (P29275 whole entry): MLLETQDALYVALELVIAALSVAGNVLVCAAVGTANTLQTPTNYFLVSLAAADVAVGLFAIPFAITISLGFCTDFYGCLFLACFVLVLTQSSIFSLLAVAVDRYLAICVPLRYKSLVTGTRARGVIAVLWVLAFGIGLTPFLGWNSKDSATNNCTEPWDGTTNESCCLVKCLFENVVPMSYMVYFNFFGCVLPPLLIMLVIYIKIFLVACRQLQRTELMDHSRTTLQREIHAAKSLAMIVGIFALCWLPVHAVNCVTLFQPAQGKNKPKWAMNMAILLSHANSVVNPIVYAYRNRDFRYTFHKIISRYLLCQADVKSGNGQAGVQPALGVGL
The assay is described as follows: Antagonist activity at human adenosine A2B receptor expressed in CHO cells assessed as inhibition of NECA-induced adenylyl cyclase activity after 20 mins in presence of [alpha-32P]ATP. The format is functional, cell-based. In a few lines: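 Membranes from CHO cells transfected with the human A2B receptor were incubated for 20 min with 100 nM NECA, 150,000 cpm [α-32P]ATP and test compound at several concentrations. The incubation mixture contained no EGTA and no NaCl. Ki was derived from concentration-dependent inhibition of NECA-stimulated adenylyl cyclase activity (n = 3–6).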

Another assay addresses Adenosine receptor A2a (Homo sapiens, UniProt P29274). The assay is described as follows: Displacement of [3H]-NECA from human adenosine A2A receptor expressed in CHO cells after 3 hrs by topcount scintillation counting analysis. Type of assay: cell-based. A digest of the protocol: as §2
The next assay addresses T3, Adenosine receptor A1 (Homo sapiens, UniProt P30542).
T3 sequence (P30542 whole entry): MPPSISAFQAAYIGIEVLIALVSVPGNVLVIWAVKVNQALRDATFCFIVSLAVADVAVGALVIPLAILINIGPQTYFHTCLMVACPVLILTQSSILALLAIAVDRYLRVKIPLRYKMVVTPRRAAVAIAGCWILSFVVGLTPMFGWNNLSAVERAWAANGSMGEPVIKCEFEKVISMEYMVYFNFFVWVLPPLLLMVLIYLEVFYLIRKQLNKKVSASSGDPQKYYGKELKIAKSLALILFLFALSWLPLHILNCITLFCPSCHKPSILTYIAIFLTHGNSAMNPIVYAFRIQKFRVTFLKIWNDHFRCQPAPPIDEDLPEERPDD
Description: Displacement of [3H]-CCPA from human adenosine A1 receptor expressed in CHO cells after 3 hrs by topcount scintillation counting analysis. Type of assay: cell-based. A digest of the protocol: as §2

For assay [3], the species on record is Homo sapiens. Description: Selectivity ratio of Ki for human adenosine A1 receptor to Ki for human adenosine A2A receptor.
Assay [4] deals with Adenosine receptors; A1 & A3 (Homo sapiens) (UniProt P30542+P0DMS8). The assay is described as follows: Selectivity ratio of Ki for human adenosine A1 receptor to Ki for human adenosine A3 receptor. A digest of the protocol: as §1

Adenosine receptor A2a, sequence (P29274 whole entry): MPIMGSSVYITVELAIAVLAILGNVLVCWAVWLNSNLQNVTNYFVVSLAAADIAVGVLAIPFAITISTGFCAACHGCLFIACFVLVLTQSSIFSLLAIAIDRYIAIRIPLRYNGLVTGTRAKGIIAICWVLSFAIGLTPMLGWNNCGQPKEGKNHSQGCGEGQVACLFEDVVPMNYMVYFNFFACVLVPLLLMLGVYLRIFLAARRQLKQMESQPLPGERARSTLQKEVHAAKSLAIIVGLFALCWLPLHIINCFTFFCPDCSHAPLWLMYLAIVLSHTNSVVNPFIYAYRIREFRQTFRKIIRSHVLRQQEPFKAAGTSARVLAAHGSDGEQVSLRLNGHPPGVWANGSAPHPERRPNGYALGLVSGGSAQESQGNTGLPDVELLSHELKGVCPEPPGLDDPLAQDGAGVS

For the molecule `CC(C)n1cc2c(Cl)nc(NC(=O)c3ccc(F)cc3)nc2n1`, the Ratio Ki in the assay listed under Homo sapiens [1] was above 37; in the assay filed under Homo sapiens [2] it was above 0.02. For the same molecule, the inhibitory constant (Ki) was above 60 µM at Adenosine receptor A3, above 20 µM on Adenosine receptor A2b, 1600 nM on Adenosine receptor A2a and 3.4 µM on Adenosine receptor A1.
Turning to `CC(C)n1cc2c(Cl)nc(N(C(=O)c3ccccc3)C(=O)c3ccccc3)nc2n1`, the Ratio Ki in the assay listed under Homo sapiens [3] was determined as 9.9; in the assay filed under Homo sapiens [1] it was 8; in assay [4] it was 1.1; in the assay filed under Homo sapiens [2], 0.1. Moreover, the Ki is 6.7 µM on Adenosine receptor A3, above 20 µM on Adenosine receptor A2b, 800 nM at Adenosine receptor A2a and 7.9 µM at Adenosine receptor A1.
Take `O=C(Nc1nc(Cl)c2cn(CCc3ccccc3)nc2n1)c1ccc(F)cc1`: the Ratio Ki in the assay listed under Homo sapiens [1] was above 50; in assay [4], 0.02; in the assay filed under Homo sapiens [2], 0.02. For the same molecule, the Ki on Adenosine receptor A3 is above 100 µM; at Adenosine receptor A2b, above 20 µM; at Adenosine receptor A2a, 2060 nM; on Adenosine receptor A1, 2.7 µM.
Regarding `Cc1ccc(C(=O)Nc2nc(Cl)c3cn(C(C)C)nc3n2)cc1`, the Ratio Ki in the assay listed under Homo sapiens [1] is 91; in the assay filed under Homo sapiens [2], 0.01. Also, the Ki was above 100 µM at Adenosine receptor A3, above 20 µM on Adenosine receptor A2b, 1100 nM on Adenosine receptor A2a and 4.1 µM at Adenosine receptor A1.
